From publication PMC3180826 (ACS chemical neuroscience, 2010)

Legend:
[1] = Plasma-brain exposure profile PK study; assay type: in vivo; details: rat
Outline: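 Test compound was dissolved in sterile water at 5 mg/mL and dosed at 10 mg/kg ip in male Sprague–Dawley rats (225–250 g). Plasma and brain were collected at 0.5, 1, 2, 4 and 8 h, with three rats per time point. Brains were homogenized 1:3 in PBS, and samples were extracted by acetonitrile/0.1% formic acid precipitation with internal standard. Quantification was by LC-MS/MS SRM (10–2000 ng/mL calibration), with noncompartmental analysis.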

rM4 = target: T1, rM4 (Rattus norvegicus, UniProt P08485); experiment: Calcium mobilization assay, agonist mode, M4; assay type: cell-based; details: up to 30 μM
T1 sequence (P08485 1-478): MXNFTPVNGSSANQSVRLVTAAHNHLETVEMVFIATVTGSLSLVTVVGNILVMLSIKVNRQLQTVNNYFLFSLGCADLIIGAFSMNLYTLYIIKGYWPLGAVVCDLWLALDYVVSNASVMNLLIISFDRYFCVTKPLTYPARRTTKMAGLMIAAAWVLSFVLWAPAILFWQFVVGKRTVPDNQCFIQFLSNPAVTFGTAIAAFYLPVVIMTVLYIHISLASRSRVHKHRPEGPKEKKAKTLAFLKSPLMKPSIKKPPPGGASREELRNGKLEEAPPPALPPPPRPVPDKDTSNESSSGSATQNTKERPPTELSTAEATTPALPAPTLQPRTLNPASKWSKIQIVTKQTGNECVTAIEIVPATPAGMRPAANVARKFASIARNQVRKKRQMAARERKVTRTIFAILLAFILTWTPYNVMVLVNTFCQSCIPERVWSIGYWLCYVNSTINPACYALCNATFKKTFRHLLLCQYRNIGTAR
Outline: (§1)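 CHO-K1 cells stably expressing hM2/Gqi5 or rM4/Gqi5 (6 × 10^4 cells/well), or hM3 or hM5 (5 × 10^4 cells/well), were cultured overnight at 37 °C in 5% CO2. Cells were loaded with 2 μM Fluo-4 AM for 1 h at 37 °C in HBSS with 20 mM HEPES and 2.5 mM probenecid, pH 7.4. Eight-point test compound concentration series were added at 19 s of a 130 s read. Calcium flux was read as fluorescence fold over basal.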

M5 = target: T2, M5 (Homo sapiens, UniProt P08912); experiment: [3H]-NMS competition binding, M5 CHO membranes; details: concentrations well above those required to fully activate M1
T2 sequence (P08912 1-532): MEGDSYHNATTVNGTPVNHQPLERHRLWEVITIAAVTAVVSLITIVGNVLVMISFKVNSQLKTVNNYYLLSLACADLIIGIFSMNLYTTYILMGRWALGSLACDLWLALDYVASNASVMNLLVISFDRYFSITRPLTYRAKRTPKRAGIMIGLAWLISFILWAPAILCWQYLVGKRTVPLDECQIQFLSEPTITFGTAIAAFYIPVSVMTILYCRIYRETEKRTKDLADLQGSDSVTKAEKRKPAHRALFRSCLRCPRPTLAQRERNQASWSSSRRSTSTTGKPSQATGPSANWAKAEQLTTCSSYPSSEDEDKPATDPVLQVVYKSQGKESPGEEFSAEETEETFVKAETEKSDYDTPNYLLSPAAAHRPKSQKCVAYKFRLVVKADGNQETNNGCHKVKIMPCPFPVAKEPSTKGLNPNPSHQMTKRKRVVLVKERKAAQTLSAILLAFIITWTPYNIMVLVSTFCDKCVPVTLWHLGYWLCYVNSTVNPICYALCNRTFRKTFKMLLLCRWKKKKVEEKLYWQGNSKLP

hM3 = hM3 (Homo sapiens, UniProt P20309); experiment: Calcium mobilization assay, agonist mode, M3; assay type: cell-based; details: up to 30 μM
hM3, sequence (P20309 whole entry): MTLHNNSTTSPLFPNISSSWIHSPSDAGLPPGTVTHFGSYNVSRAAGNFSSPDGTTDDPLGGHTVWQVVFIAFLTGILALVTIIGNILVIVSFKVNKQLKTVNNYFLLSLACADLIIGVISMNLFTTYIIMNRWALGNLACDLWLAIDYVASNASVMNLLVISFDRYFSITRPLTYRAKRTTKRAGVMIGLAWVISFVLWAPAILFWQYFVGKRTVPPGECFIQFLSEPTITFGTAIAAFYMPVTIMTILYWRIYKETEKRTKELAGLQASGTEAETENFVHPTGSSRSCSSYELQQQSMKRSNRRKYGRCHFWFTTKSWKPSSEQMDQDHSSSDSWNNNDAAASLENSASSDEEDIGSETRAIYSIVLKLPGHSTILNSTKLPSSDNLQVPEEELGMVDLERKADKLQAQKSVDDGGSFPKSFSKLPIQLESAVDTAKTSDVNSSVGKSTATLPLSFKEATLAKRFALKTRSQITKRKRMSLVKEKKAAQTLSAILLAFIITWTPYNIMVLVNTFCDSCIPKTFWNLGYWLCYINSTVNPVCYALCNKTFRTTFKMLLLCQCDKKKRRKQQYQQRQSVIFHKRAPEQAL
Outline: as §1

hM5 = target: T3, hM5 (Homo sapiens, UniProt P08912); experiment: Calcium mobilization assay, agonist mode, M5; assay type: cell-based; details: up to 30 μM
T3 sequence (P08912 1-532): T2 sequence (P08912 1-532)
Outline: as §1

M4 = target: T4, M4 (Rattus norvegicus, UniProt P08485); experiment: [3H]-NMS competition binding, M4 CHO membranes; details: concentrations well above those required to fully activate M1
T4 sequence (P08485 1-478): T1 sequence (P08485 1-478)

rM1 Y381A = target: T5, rM1 Y381A (Rattus norvegicus, UniProt P08482, Y381A); experiment: Calcium mobilization in rM1 Y381A; assay type: cell-based
T5 sequence (P08482 1-460 Y381A): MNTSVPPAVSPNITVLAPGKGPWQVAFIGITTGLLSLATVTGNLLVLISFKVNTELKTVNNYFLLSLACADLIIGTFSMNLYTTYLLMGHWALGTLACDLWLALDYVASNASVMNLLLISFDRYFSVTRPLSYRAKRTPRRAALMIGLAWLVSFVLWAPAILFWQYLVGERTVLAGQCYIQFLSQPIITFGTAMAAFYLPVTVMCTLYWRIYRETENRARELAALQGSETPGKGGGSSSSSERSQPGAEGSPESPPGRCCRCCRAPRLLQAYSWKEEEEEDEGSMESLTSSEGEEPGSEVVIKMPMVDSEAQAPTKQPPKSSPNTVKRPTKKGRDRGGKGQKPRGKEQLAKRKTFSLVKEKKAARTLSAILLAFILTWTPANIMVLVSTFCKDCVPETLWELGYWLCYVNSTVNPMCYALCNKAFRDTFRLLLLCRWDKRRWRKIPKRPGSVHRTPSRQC

hM2 = target: T6, hM2 (Homo sapiens, UniProt P08172); experiment: Calcium mobilization assay, agonist mode, M2; assay type: cell-based; details: up to 30 μM
T6 sequence (P08172 1-466): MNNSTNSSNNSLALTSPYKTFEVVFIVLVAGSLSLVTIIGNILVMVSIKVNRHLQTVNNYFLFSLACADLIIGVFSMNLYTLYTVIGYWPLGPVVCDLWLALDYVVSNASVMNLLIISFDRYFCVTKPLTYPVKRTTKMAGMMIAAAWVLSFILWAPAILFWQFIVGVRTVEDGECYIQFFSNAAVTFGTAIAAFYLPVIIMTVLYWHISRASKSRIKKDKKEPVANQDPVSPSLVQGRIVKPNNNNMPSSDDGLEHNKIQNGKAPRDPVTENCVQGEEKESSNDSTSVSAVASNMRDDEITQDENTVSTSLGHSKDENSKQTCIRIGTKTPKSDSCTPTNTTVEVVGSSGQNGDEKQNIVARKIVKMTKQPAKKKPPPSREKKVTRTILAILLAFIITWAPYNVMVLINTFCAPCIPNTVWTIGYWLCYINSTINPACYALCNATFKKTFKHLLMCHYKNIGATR
Outline: as §1

SMILES: CCOC(=O)N1CCC(NCCNC(=O)c2ccccc2)CC1 [VU0184670, ethyl 4-(2-benzamidoethylamino)piperidine-1-carboxylate]
- brain level ([1]; 10 mg/kg i.p., brain): 14490.12 ± 2663.82 ng/mL
- plasma level ([1]; 10 mg/kg i.p., plasma): 311.86 ± 20.77 ng/mL
- central penetrance ([1]; i.p. administration): centrally-penetrant
- agonist activity at M4 (rM4): no activity
- reduction of [3H]-NMS binding to M5 (M5): did not reduce
- agonist activity at M3 (hM3): no activity
- agonist activity at M5 (hM5): no activity
- reduction of [3H]-NMS binding to M4 (M4): did not reduce
- EC50 (rM1 Y381A): 304 ± 156 nM
- potency at M1 Y381A compared with WT M1 (rM1 Y381A; M1Y381A CHO cells vs WT M1 CHO cells): potencies similar to those observed in WT M1 CHO cells
- rM1 Y381A AChmax (maximal efficacy) (rM1 Y381A; rM1 Y381A cells): 63.25 % max
- agonist activity at M2 (hM2): no activity
